Reference: ChEMBL document CHEMBL2390927, “Design, synthesis and antimicrobial evaluation of novel benzimidazole type of Fluconazole analogues and their synergistic effects with Chloromycin, Norfloxacin and Fluconazole” (2013)
Values after ≈ are worked out from the molar mass of the structure shown.

Key:
Saccharomyces cerevisiae = test: Antifungal activity against Saccharomyces cerevisiae after 24 hrs by two-fold serial dilution method; format: functional
Summary of the method: (§1)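 Spore suspension in sterile distilled water from one-day-old cultures on Sabouraud agar, final 1–5 × 10³ spore mL⁻¹. Compound stocks diluted in sterile RPMI 1640 as two-fold serial dilutions in microdilution plates. MIC is the lowest concentration completely inhibiting growth. Growth monitored visually and spectrophotometrically, in triplicate.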

Staphylococcus aureus [1] = test: Antibacterial activity against methicillin-resistant Staphylococcus aureus N315 after 24 hrs by two-fold serial dilution method; format: functional; details: N315, 24 h
Cyberlindnera jadinii = test: Antifungal activity against Candida utilis after 24 hrs by two-fold serial dilution method; format: functional; details: Williopsis jadinii; summary of the method: as §1
Pseudomonas aeruginosa = test: Antibacterial activity against Pseudomonas aeruginosa ATCC 27853 after 24 hrs by two-fold serial dilution method; format: functional; details: ATCC 27853, 24 h
Summary of the method: (§2)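 MIC taken as the lowest concentration giving complete growth inhibition, by standard two-fold serial dilution in 96-well plates following NCCLS. Stocks in DMSO, diluted in Mueller–Hinton broth. Inoculum adjusted with sterile saline to 1 × 10⁵ CFU. DMSO with inoculum and no drug served as solvent control. Growth read visually and spectrophotometrically, in triplicate.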

Candida albicans = test: Antifungal activity against Candida albicans ATCC 76615 after 24 hrs by two-fold serial dilution method; format: functional; details: ATCC 76615, 24 h; summary of the method: as §1
Bacillus = test: Antibacterial activity against Bacillus proteus ATCC 13315 after 24 hrs by two-fold serial dilution method; format: functional; details: ATCC 13315, 24 h; summary of the method: as §2
Bacillus subtilis = test: Antibacterial activity against Bacillus subtilis ATCC 21216 after 24 hrs by two-fold serial dilution method; format: functional; details: ATCC 21216, 24 h; summary of the method: as §2
Escherichia coli = test: Antibacterial activity against Escherichia coli JM109 after 24 hrs by two-fold serial dilution method; format: functional; details: JM109, 24 h
Staphylococcus aureus [2] = test: Antibacterial activity against Staphylococcus aureus ATCC 6538 after 24 hrs by two-fold serial dilution method; format: functional; details: ATCC 6538, 24 h
Candida = test: Antifungal activity against Candida mycoderma after 24 hrs by two-fold serial dilution method; format: functional; summary of the method: as §1
Salmonella typhi = test: Antibacterial activity against Bacillus typhi after 24 hrs by two-fold serial dilution method; format: functional, Salmonella enterica subsp. enterica serovar Typhi; details: Salmonella enterica
Summary of the method: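 Two-fold serial dilution in 96-well plates following NCCLS; compounds dissolved in DMSO as stocks, then diluted in Mueller-Hinton broth; bacterial suspension adjusted with sterile saline to 1 × 10⁵ CFU; MIC taken as lowest concentration completely inhibiting growth, monitored visually and spectrophotometrically; DMSO-plus-inoculum well as solvent control; triplicate.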

Aspergillus flavus = test: Antifungal activity against Aspergillus flavus after 24 hrs by two-fold serial dilution method; format: functional; summary of the method: as §1
Micrococcus luteus = test: Antibacterial activity against Micrococcus luteus ATCC 4698 after 24 hrs by two-fold serial dilution method; format: functional; details: ATCC 4698, 24 h; summary of the method: as §2

SMILES	MIC (Saccharomyces cerevisiae) [µg/mL]	MIC (Staphylococcus aureus [1]) [µg/mL]	MIC (Cyberlindnera jadinii) [µg/mL]	MIC (Pseudomonas aeruginosa) [µg/mL]	MIC (Candida albicans) [µg/mL]	MIC (Bacillus) [µg/mL]	MIC (Bacillus subtilis) [µg/mL]	MIC (Escherichia coli) [µg/mL]	MIC (Staphylococcus aureus [2]) [µg/mL]	MIC (Candida) [µg/mL]	MIC (Salmonella typhi) [µg/mL]	MIC (Aspergillus flavus) [µg/mL]	MIC (Micrococcus luteus) [µg/mL]
Ic1ccc(NCc2nc3ccccc3[nH]2)cc1	64 (≈ 183 µM)	128 (≈ 367 µM)	64 (≈ 183 µM)	128 (≈ 367 µM)	64 (≈ 183 µM)	64 (≈ 183 µM)	64 (≈ 183 µM)	64 (≈ 183 µM)	64 (≈ 183 µM)	128 (≈ 367 µM)	64 (≈ 183 µM)	128 (≈ 367 µM)	128 (≈ 367 µM)
O=C(N[C@H](CO)[C@H](O)c1ccc([N+](=O)[O-])cc1)C(Cl)Cl [CHLORAMPHENICOL]	–	–	–	–	–	32 (≈ 99 µM)	32 (≈ 99 µM)	–	8 (≈ 24.8 µM)	–	32 (≈ 99 µM)	–	8 (≈ 24.8 µM)
Fc1ccccc1N(CCCCn1c2ccccc2c2ccccc21)Cc1nc2ccccc2[nH]1	64 (≈ 138 µM)	128 (≈ 277 µM)	32 (≈ 69.2 µM)	64 (≈ 138 µM)	32 (≈ 69.2 µM)	64 (≈ 138 µM)	64 (≈ 138 µM)	128 (≈ 277 µM)	64 (≈ 138 µM)	64 (≈ 138 µM)	128 (≈ 277 µM)	64 (≈ 138 µM)	128 (≈ 277 µM)
FC(F)(F)c1cccc(N(Cc2nc3ccccc3[nH]2)Cc2ccc(Cl)cc2Cl)c1	32 (≈ 71.1 µM)	32 (≈ 71.1 µM)	32 (≈ 71.1 µM)	32 (≈ 71.1 µM)	64 (≈ 142 µM)	64 (≈ 142 µM)	64 (≈ 142 µM)	64 (≈ 142 µM)	32 (≈ 71.1 µM)	32 (≈ 71.1 µM)	32 (≈ 71.1 µM)	64 (≈ 142 µM)	32 (≈ 71.1 µM)
CCCCCCCCN(Cc1nc2ccccc2[nH]1)c1ccc(C)cc1.Cl.Cl	64	128	64	128	64	64	128	128	64	128	64	128	64
Cc1ccc(N(Cc2nc3ccccc3[nH]2)Cc2ccc(F)cc2F)cc1	64 (≈ 176 µM)	16 (≈ 44 µM)	32 (≈ 88.1 µM)	32 (≈ 88.1 µM)	32 (≈ 88.1 µM)	64 (≈ 176 µM)	32 (≈ 88.1 µM)	128 (≈ 352 µM)	16 (≈ 44 µM)	32 (≈ 88.1 µM)	32 (≈ 88.1 µM)	32 (≈ 88.1 µM)	64 (≈ 176 µM)
Fc1ccccc1N(Cc1ccc(Cl)c(Cl)c1)Cc1nc2ccccc2[nH]1	64 (≈ 160 µM)	128 (≈ 320 µM)	32 (≈ 79.9 µM)	64 (≈ 160 µM)	32 (≈ 79.9 µM)	64 (≈ 160 µM)	32 (≈ 79.9 µM)	32 (≈ 79.9 µM)	64 (≈ 160 µM)	32 (≈ 79.9 µM)	128 (≈ 320 µM)	64 (≈ 160 µM)	128 (≈ 320 µM)
Clc1ccc(NCc2nc3ccccc3[nH]2)cc1	64 (≈ 248 µM)	32 (≈ 124 µM)	32 (≈ 124 µM)	128 (≈ 497 µM)	64 (≈ 248 µM)	64 (≈ 248 µM)	64 (≈ 248 µM)	32 (≈ 124 µM)	64 (≈ 248 µM)	64 (≈ 248 µM)	128 (≈ 497 µM)	64 (≈ 248 µM)	32 (≈ 124 µM)
Fc1ccc(NCc2nc3ccccc3[nH]2)cc1	64 (≈ 265 µM)	64 (≈ 265 µM)	32 (≈ 133 µM)	64 (≈ 265 µM)	64 (≈ 265 µM)	32 (≈ 133 µM)	32 (≈ 133 µM)	64 (≈ 265 µM)	32 (≈ 133 µM)	32 (≈ 133 µM)	128 (≈ 531 µM)	32 (≈ 133 µM)	64 (≈ 265 µM)
CCCN(Cc1nc2ccccc2[nH]1)c1ccc(C)cc1	128 (≈ 458 µM)	256 (≈ 916 µM)	64 (≈ 229 µM)	256 (≈ 916 µM)	128 (≈ 458 µM)	128 (≈ 458 µM)	64 (≈ 229 µM)	128 (≈ 458 µM)	128 (≈ 458 µM)	128 (≈ 458 µM)	128 (≈ 458 µM)	128 (≈ 458 µM)	128 (≈ 458 µM)
FC(F)(F)c1cccc(NCc2nc3ccccc3[nH]2)c1	32 (≈ 110 µM)	16 (≈ 54.9 µM)	32 (≈ 110 µM)	64 (≈ 220 µM)	32 (≈ 110 µM)	16 (≈ 54.9 µM)	32 (≈ 110 µM)	32 (≈ 110 µM)	16 (≈ 54.9 µM)	16 (≈ 54.9 µM)	32 (≈ 110 µM)	16 (≈ 54.9 µM)	32 (≈ 110 µM)
Fc1ccccc1NCc1nc2ccccc2[nH]1	32 (≈ 133 µM)	32 (≈ 133 µM)	64 (≈ 265 µM)	128 (≈ 531 µM)	32 (≈ 133 µM)	64 (≈ 265 µM)	32 (≈ 133 µM)	32 (≈ 133 µM)	16 (≈ 66.3 µM)	32 (≈ 133 µM)	64 (≈ 265 µM)	32 (≈ 133 µM)	64 (≈ 265 µM)
